Results published in ChEMBL document CHEMBL1152312, “Neopyrrolomycins with broad spectrum antibacterial activity” (2009).
≈ marks a conversion by molar mass, not a printed value. Calls of active or inactive are those of the source. No cut-off for these calls is given here.

Legend:
Klebsiella pneumoniae [1] = assay: Antibacterial activity against Klebsiella pneumoniae 4352 by microdilution method; format: functional
In short: (§1)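 MIC determined by CLSI broth microdilution; organisms were ATCC strains and clinical isolates.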

HepG2 = assay: Cytotoxicity against human HepG2 cells assessed as effect on cell viability at 43 ug/mL after 48 hrs by celltiter glow assay; format: functional, cell-based
In short: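 HepG2 grown in MEM with 10% heat-inactivated FBS, 0.10 mM nonessential amino acids, 1 mM pyruvate, 37 °C, 5% CO2. Seeded at 1.25 × 10^5 cells/mL 24 h before treatment. DMSO-dissolved compounds tested over 0.6–128 µg/mL (1% final DMSO) for 48 h. Luminescent CellTiter-Glo viability read-out relative to DMSO control; CC90 taken.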

Streptococcus pneumoniae [2] = assay: Antibacterial activity against Streptococcus pneumoniae 49619 by microdilution method; format: functional; in short: as §1
Escherichia coli [3] = assay: Antibacterial activity against Escherichia coli 1411 by microdilution method; format: functional; in short: as §1
Staphylococcus aureus [4] = assay: Antibacterial activity against methicillin-resistant Staphylococcus aureus 43300 by microdilution method; format: functional
In short: (§2)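 MIC values from CLSI broth microdilution. Strains came from the ATCC collection and from clinical isolates.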

Pseudomonas aeruginosa [5] = assay: Antibacterial activity against Pseudomonas aeruginosa 27853 by microdilution method; format: functional; in short: as §1
NHDF = assay: Cytotoxicity against NHDF cells after 48 hrs by celltiter glow assay; format: functional; conditions: Homo sapiens
In short: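 Fibroblasts kept at 37 °C, 5% CO2 in FGM-2 medium, passage ≤16. Seeded at 1.25 × 10^5 cells/mL 24 h before dosing. Compounds dissolved in DMSO, tested 0.6–128 µg/mL at 1% final DMSO for 48 h. Viability by CellTiter-Glo luminescence, expressed as percent of DMSO control.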

Enterococcus faecium [6] = assay: Antibacterial activity against vancomycin-resistant Enterococcus faecium 700221 by microdilution method; format: functional; in short: as §2
Escherichia coli [7] = assay: Antibacterial activity against Escherichia coli 25922 by microdilution method; format: functional; in short: as §1
Staphylococcus aureus [8] = assay: Antibacterial activity against methicillin-sensitive Staphylococcus aureus 29213 by microdilution method; format: functional; in short: as §2
Staphylococcus aureus [9] = assay: Antibacterial activity against methicillin-sensitive Staphylococcus aureus 6538 by microdilution method; format: functional; in short: as §2
Haemophilus influenzae [10] = assay: Antibacterial activity against Haemophilus influenzae 1224 ATCC 49247 by microdilution method; format: functional; in short: as §2
Streptococcus pneumoniae [11] = assay: Antibacterial activity against multidrug-resistant Streptococcus pneumoniae 933 by microdilution method; format: functional; in short: as §2
Streptococcus pneumoniae [12] = assay: Antibacterial activity against quinolone-resistant Streptococcus pneumoniae 376 by microdilution method; format: functional; in short: as §2
Enterococcus faecium [13] = assay: Antibacterial activity against vancomycin-sensitive Enterococcus faecium 843 by microdilution method; format: functional; in short: as §2
[14] = test system: Staphylococcus epidermidis; assay: Antibacterial activity against methicillin-sensitive Staphylococcus epidermidis 1597 by microdilution method; format: functional; in short: as §2
[15] = test system: Staphylococcus epidermidis; assay: Antibacterial activity against methicillin-resistant Staphylococcus epidermidis 1452 by microdilution method; format: functional; in short: as §2
Staphylococcus aureus [16] = assay: Antibacterial activity against vancomycin-intermediate Staphylococcus aureus 2018 by microdilution method; format: functional; in short: as §2
Klebsiella pneumoniae [17] = assay: Antibacterial activity against ampicillin beta-lactamase, multidrug-resistant Klebsiella pneumoniae 2262 by microdilution method; format: functional; in short: as §2
Streptococcus pneumoniae [18] = assay: Antibacterial activity against Streptococcus pneumoniae 1195 ATCC 49619 by microdilution method; format: functional; in short: as §2
[19] = test system: Haemophilus parainfluenzae; assay: Antibacterial activity against Haemophilus parainfluenzae 2319 ATCC 7901 by microdilution method; format: functional; in short: as §2
Staphylococcus aureus [20] = assay: Antibacterial activity against methicillin-resistant Staphylococcus aureus 2170 by microdilution method; format: functional; in short: as §2
Streptococcus pneumoniae [21] = assay: Antibacterial activity against penicillin-susceptible Streptococcus pneumoniae 866 by microdilution method; format: functional; in short: as §2
Staphylococcus aureus [22] = assay: Antibacterial activity against vancomycin-intermediate Staphylococcus aureus 2012 by microdilution method; format: functional; in short: as §2
Escherichia coli [23] = assay: Antibacterial activity against Escherichia coli 102 ATCC 25922 by microdilution method; format: functional; in short: as §2
Enterococcus faecalis = assay: Antibacterial activity against vancomycin-resistant Enterococcus faecalis 846 by microdilution method; format: functional; in short: as §2
Pseudomonas aeruginosa [24] = assay: Antibacterial activity against Pseudomonas aeruginosa 1473 by microdilution method; format: functional; in short: as §2
Staphylococcus aureus [25] = assay: Antibacterial activity against community-acquired Staphylococcus aureus 2144 by microdilution method; format: functional; in short: as §2
Streptococcus pneumoniae [26] = assay: Antibacterial activity against penicillin-resistant Streptococcus pneumoniae 940 by microdilution method; format: functional; in short: as §2
Klebsiella pneumoniae [27] = assay: Antibacterial activity against Klebsiella pneumoniae 2239 by microdilution method; format: functional; in short: as §2
Streptococcus pneumoniae [28] = assay: Antibacterial activity against penicillin-resistant Streptococcus pneumoniae 748 by microdilution method; format: functional; in short: as §2
Escherichia coli [29] = assay: Antibacterial activity against extended spectrum beta-lactamase-producing Escherichia coli 2269 by microdilution method; format: functional; in short: as §2
Staphylococcus aureus [30] = assay: Antibacterial activity against Linezolid, methicillin-resistant Staphylococcus aureus 1725 by microdilution method; format: functional; in short: as §2
Moraxella catarrhalis = assay: Antibacterial activity against Moraxella catarrhalis 557 by microdilution method; format: functional; in short: as §2
Staphylococcus aureus [31] = assay: Antibacterial activity against methicillin-resistant Staphylococcus aureus 1137 by microdilution method; format: functional; in short: as §2
Staphylococcus aureus [32] = assay: Antibacterial activity against methicillin-sensitive Staphylococcus aureus 100 ATCC 29213 by microdilution method; format: functional; in short: as §2
Streptococcus pneumoniae [33] = assay: Antibacterial activity against quinolone-resistant Streptococcus pneumoniae 379 by microdilution method; format: functional; in short: as §2
Staphylococcus aureus [34] = assay: Antibacterial activity against Linezolid, methicillin-resistant Staphylococcus aureus 1651 by microdilution method; format: functional; in short: as §2
Serratia marcescens = assay: Antibacterial activity against Serratia marcescens 1635 by microdilution method; format: functional; in short: as §2
Enterococcus faecium [35] = assay: Antibacterial activity against vancomycin-resistant Enterococcus faecium 1254 by microdilution method; format: functional; in short: as §2
[36] = test system: Staphylococcus epidermidis; assay: Antibacterial activity against Staphylococcus epidermidis 495 by microdilution method; format: functional; in short: as §2
Streptococcus agalactiae = assay: Antibacterial activity against Streptococcus agalactiae 2033 by microdilution method; format: functional; in short: as §2
Streptococcus pyogenes = assay: Antibacterial activity against Streptococcus pyogenes 723 by microdilution method; format: functional; in short: as §2
Haemophilus influenzae [37] = assay: Antibacterial activity against ampicillin-resistant Haemophilus influenzae 1742 by microdilution method; format: functional; in short: as §2

Oc1cc(Cl)cc(Cl)c1-n1cc(Cl)c(Cl)c1Cl [NEOPYRROLOMYCIN C] was tested, and the MIC90 (Klebsiella pneumoniae [1]) was 16 µg/mL (≈ 48.3 µM), the Activity (HepG2) was “Active” and the MIC90 (Streptococcus pneumoniae [2]) was 8 µg/mL (≈ 24.1 µM). For the same compound, the MIC90 (Escherichia coli [3]) was 16 µg/mL (≈ 48.3 µM), the MIC90 (Staphylococcus aureus [4]) was 1 µg/mL (≈ 3.02 µM) and the MIC90 (Pseudomonas aeruginosa [5]) was 32 µg/mL (≈ 96.6 µM). For the same compound, the CC90 (NHDF) was 43 µg/mL (≈ 130 µM), the MIC90 (Enterococcus faecium [6]) was 2 µg/mL (≈ 6.03 µM) and the MIC90 (Escherichia coli [7]) was 16 µg/mL (≈ 48.3 µM). The MIC90 (Staphylococcus aureus [8]) was 2 µg/mL (≈ 6.03 µM), the MBC (Staphylococcus aureus [9]) was 8 µg/mL (≈ 24.1 µM) and the MIC90 (Staphylococcus aureus [9]) was 2 µg/mL (≈ 6.03 µM).

With Oc1cc(Cl)c(Cl)cc1-n1cc(Cl)c(Cl)c1Cl [NEOPYRROLOMYCIN D] the MIC90 (Klebsiella pneumoniae [1]) was 16 µg/mL (≈ 48.3 µM), the Activity (HepG2) was “Active” and the MIC90 (Streptococcus pneumoniae [2]) was 8 µg/mL (≈ 24.1 µM). The MIC90 (Escherichia coli [3]) was 16 µg/mL (≈ 48.3 µM), the MIC90 (Staphylococcus aureus [4]) was 2 µg/mL (≈ 6.03 µM) and the MIC90 (Pseudomonas aeruginosa [5]) was 32 µg/mL (≈ 96.6 µM). It also gave a CC90 (NHDF) of 43 µg/mL (≈ 130 µM), an MIC90 (Enterococcus faecium [6]) of 4 µg/mL (≈ 12.1 µM) and an MIC90 (Escherichia coli [7]) of 16 µg/mL (≈ 48.3 µM). It also gave an MIC90 (Staphylococcus aureus [8]) of 2 µg/mL (≈ 6.03 µM), an MBC (Staphylococcus aureus [9]) of 8 µg/mL (≈ 24.1 µM) and an MIC90 (Staphylococcus aureus [9]) of 2 µg/mL (≈ 6.03 µM).

Work on CN[C@H](CC(C)C)C(=O)N[C@H]1C(=O)N[C@@H](CC(N)=O)C(=O)N[C@H]2C(=O)N[C@H]3C(=O)N[C@H](C(=O)N[C@H](C(=O)O)c4cc(O)cc(O)c4-c4cc3ccc4O)[C@H](O)c3ccc(c(Cl)c3)Oc3cc2cc(c3O[C@@H]2O[C@H](CO)[C@@H](O)[C@H](O)[C@H]2O[C@H]2C[C@](C)(N)[C@H](O)[C@H](C)O2)Oc2ccc(cc2Cl)[C@H]1O [VANCOMYCIN] yielded an MIC90 (Haemophilus influenzae [10]) of over 64 µg/mL, an MIC90 (Streptococcus pneumoniae [11]) of 1 µg/mL (≈ 0.69 µM) and an MIC90 (Streptococcus pneumoniae [12]) of 0.2 µg/mL (≈ 0.138 µM). It also gave an MIC90 (Enterococcus faecium [13]) of 2 µg/mL (≈ 1.38 µM), an MIC90 [14] of 2 µg/mL (≈ 1.38 µM) and an MIC90 [15] of 4 µg/mL (≈ 2.76 µM). It also gave an MIC90 (Staphylococcus aureus [16]) of 8 µg/mL (≈ 5.52 µM), an MIC90 (Klebsiella pneumoniae [17]) of over 64 µg/mL and an MIC90 (Streptococcus pneumoniae [18]) of 0.25 µg/mL (≈ 0.173 µM). It also gave an MIC90 [19] of 64 µg/mL (≈ 44.2 µM), an MIC90 (Staphylococcus aureus [20]) of 1 µg/mL (≈ 0.69 µM) and an MIC90 (Streptococcus pneumoniae [21]) of 0.5 µg/mL (≈ 0.345 µM). It also gave an MIC90 (Staphylococcus aureus [22]) of 16 µg/mL (≈ 11 µM), an MIC90 (Escherichia coli [23]) of over 64 µg/mL and an MIC90 (Enterococcus faecalis) of over 64 µg/mL. It also gave an MIC90 (Pseudomonas aeruginosa [24]) of over 64 µg/mL, an MIC90 (Staphylococcus aureus [25]) of 0.12 µg/mL (≈ 0.0828 µM) and an MIC90 (Streptococcus pneumoniae [26]) of 0.25 µg/mL (≈ 0.173 µM). It also gave an MIC90 (Klebsiella pneumoniae [27]) of over 64 µg/mL, an MIC90 (Streptococcus pneumoniae [28]) of 0.5 µg/mL (≈ 0.345 µM) and an MIC90 (Escherichia coli [29]) of over 64 µg/mL. It also gave an MIC90 (Staphylococcus aureus [30]) of 2 µg/mL (≈ 1.38 µM), an MIC90 (Moraxella catarrhalis) of over 64 µg/mL and an MIC90 (Staphylococcus aureus [31]) of 1 µg/mL (≈ 0.69 µM). The MIC90 (Staphylococcus aureus [32]) was 2 µg/mL (≈ 1.38 µM), the MIC90 (Streptococcus pneumoniae [33]) was 0.5 µg/mL (≈ 0.345 µM) and the MIC90 (Staphylococcus aureus [34]) was 1 µg/mL (≈ 0.69 µM). The MIC90 (Serratia marcescens) was over 64 µg/mL, the MIC90 (Enterococcus faecium [35]) was over 64 µg/mL and the MIC90 [36] was 2 µg/mL (≈ 1.38 µM). It also gave an MIC90 (Streptococcus agalactiae) of 0.5 µg/mL (≈ 0.345 µM), an MIC90 (Streptococcus pyogenes) of 0.5 µg/mL (≈ 0.345 µM) and an MIC90 (Haemophilus influenzae [37]) of over 64 µg/mL.
